Source: ChEMBL document CHEMBL4689842, “EUbOPEN Chemogenomics Library wave 1” (2021)
Where “and” joins values, the source holds several entries; their conditions need not be identical. Equal entries are not always repeated.

System: Fibroblast
Assay: Multiplex assay against human fibroblast
Assay type: toxicity, cell-based
Settings: 10 µM, compound concentration 10 uM
In short: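 Live cells carried four stains from seeding: Hoechst33342, BioTracker Green Microtubule Cytoskeleton Dye, MitoTracker Red and Annexin V Alexa Fluor 680. They were imaged on a CQ1 microscope at 37°C and 5% CO2 after compound addition. Using CellPathfinder machine-learning gating, cells were split into Hoechst high-intensity objects or normal cells, normal cells into healthy, pyknosed or fragmented nuclei, and pyknosed cells into mitotic or apoptotic; tubulin, mitochondrial-mass and membrane-permeability phenotypes are per cents of healthy-nucleus cells.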

Q: How did the “Population Apoptotic (%)” value (12 h, replicate 1) turn out when `O=C(NCCN1CCOCC1)c1ccc2c(c1)C(=O)c1ccc(Nc3ccc(F)c(NC(=O)c4ccccc4)c3)cc1CC2` [FS-694] was run?
A: Its value is 65% and 38%.

Q: And the “Population Fragmented Nuclei (%)” value (12 h, replicate 1)?
A: Its value is 35% and 51%.

Q: And the “Population Healthy Nuclei (%)” value (12 h, replicate 1)?
A: The value was 49% and 32%.

Q: What about the “Population Mitotic Cells (%)” value (12 h, replicate 1) of the same molecule?
A: The value was 34% and 61%.

Q: What about the “Population Normal (%)” value (12 h, replicate 1) of the same molecule?
A: Its value is 81% and 29%.

Q: What about the “Population Pyknosed Nuclei (%)” value (12 h, replicate 1) of the same molecule?
A: The value was 14%.

Q: What about the “Population Tubulin-Different-Phenotype (%)” value (12 h, replicate 1) of the same molecule?
A: The value was 20% and 24%.

Q: And the “Total Cell Count” value (12 h, replicate 1)?
A: Its value is 371 and 970.

Q: And the “Population Apoptotic (%)” value (12 h, replicate 2)?
A: The value was 72% and 68%.

Q: And the “Population Fragmented Nuclei (%)” value (12 h, replicate 2)?
A: Its value is 57%.

Q: What about the “Population Healthy Nuclei (%)” value (12 h, replicate 2) of the same molecule?
A: Its value is 27% and 29%.

Q: And the “Population Hoechst High Intensity Objects (%)” value (12 h, replicate 2)?
A: The value was 44% and 82%.

Q: What about the “Population Membrane Permeable-Phenotype (%)” value (12 h, replicate 2) of the same molecule?
A: Its value is 21% and 20%.

Q: What about the “Population Mitochondria Different-Phenotype (%)” value (12 h, replicate 2) of the same molecule?
A: Its value is 15% and 0%.

Q: And the “Population Mitotic Cells (%)” value (12 h, replicate 2)?
A: Its value is 27% and 31%.

Q: And the “Population Pyknosed Nuclei (%)” value (12 h, replicate 2)?
A: The value was 15% and 13%.

Q: And the “Population Apoptotic (%)” value (24 h, replicate 1)?
A: Its value is 44% and 59%.

Q: What about the “Population Fragmented Nuclei (%)” value (24 h, replicate 1) of the same molecule?
A: The value was 50% and 35%.

Q: What about the “Population Healthy Nuclei (%)” value (24 h, replicate 1) of the same molecule?
A: The value was 36% and 50%.

Q: What about the “Population Membrane Permeable-Phenotype (%)” value (24 h, replicate 1) of the same molecule?
A: The value was 8%.

Q: What about the “Population Mitochondria Different-Phenotype (%)” value (24 h, replicate 1) of the same molecule?
A: Its value is 13% and 7%.

Q: What about the “Population Mitotic Cells (%)” value (24 h, replicate 1) of the same molecule?
A: The value was 55% and 40%.

Q: What about the “Population Normal (%)” value (24 h, replicate 1) of the same molecule?
A: The value was 34% and 80%.

Q: And the “Population Pyknosed Nuclei (%)” value (24 h, replicate 1)?
A: Its value is 13% and 14%.

Q: What about the “Population Tubulin-Different-Phenotype (%)” value (24 h, replicate 1) of the same molecule?
A: Its value is 25% and 24%.

Q: And the “Total Cell Count” value (24 h, replicate 1)?
A: The value was 927 and 391.

Q: What about the “Population Apoptotic (%)” value (24 h, replicate 2) of the same molecule?
A: Its value is 80% and 55%.

Q: What about the “Population Fragmented Nuclei (%)” value (24 h, replicate 2) of the same molecule?
A: Its value is 43% and 57%.

Q: And the “Population Healthy Nuclei (%)” value (24 h, replicate 2)?
A: The value was 40% and 27%.

Q: What about the “Population Hoechst High Intensity Objects (%)” value (24 h, replicate 2) of the same molecule?
A: The value was 50% and 77%.

Q: What about the “Population Membrane Permeable-Phenotype (%)” value (24 h, replicate 2) of the same molecule?
A: Its value is 16% and 15%.

Q: And the “Population Mitochondria Different-Phenotype (%)” value (24 h, replicate 2)?
A: Its value is 20% and 0%.

Q: And the “Population Mitotic Cells (%)” value (24 h, replicate 2)?
A: The value was 20% and 44%.

Q: And the “Population Normal (%)” value (24 h, replicate 2)?
A: The value was 50% and 22%.

Q: And the “Population Pyknosed Nuclei (%)” value (24 h, replicate 2)?
A: Its value is 16% and 15%.

Q: What about the “Population Tubulin-Different-Phenotype (%)” value (24 h, replicate 2) of the same molecule?
A: Its value is 20% and 9%.
